What was measured:
[1] = target: T1, Angiotensin-converting enzyme (Oryctolagus cuniculus, UniProt P12822); experiment: Inhibition of rabbit lung angiotensin I converting enzyme (ACE) using hippuryl-histidyl-leucine as substrate; settings: read-out: I50
T1 sequence (P12822 whole entry): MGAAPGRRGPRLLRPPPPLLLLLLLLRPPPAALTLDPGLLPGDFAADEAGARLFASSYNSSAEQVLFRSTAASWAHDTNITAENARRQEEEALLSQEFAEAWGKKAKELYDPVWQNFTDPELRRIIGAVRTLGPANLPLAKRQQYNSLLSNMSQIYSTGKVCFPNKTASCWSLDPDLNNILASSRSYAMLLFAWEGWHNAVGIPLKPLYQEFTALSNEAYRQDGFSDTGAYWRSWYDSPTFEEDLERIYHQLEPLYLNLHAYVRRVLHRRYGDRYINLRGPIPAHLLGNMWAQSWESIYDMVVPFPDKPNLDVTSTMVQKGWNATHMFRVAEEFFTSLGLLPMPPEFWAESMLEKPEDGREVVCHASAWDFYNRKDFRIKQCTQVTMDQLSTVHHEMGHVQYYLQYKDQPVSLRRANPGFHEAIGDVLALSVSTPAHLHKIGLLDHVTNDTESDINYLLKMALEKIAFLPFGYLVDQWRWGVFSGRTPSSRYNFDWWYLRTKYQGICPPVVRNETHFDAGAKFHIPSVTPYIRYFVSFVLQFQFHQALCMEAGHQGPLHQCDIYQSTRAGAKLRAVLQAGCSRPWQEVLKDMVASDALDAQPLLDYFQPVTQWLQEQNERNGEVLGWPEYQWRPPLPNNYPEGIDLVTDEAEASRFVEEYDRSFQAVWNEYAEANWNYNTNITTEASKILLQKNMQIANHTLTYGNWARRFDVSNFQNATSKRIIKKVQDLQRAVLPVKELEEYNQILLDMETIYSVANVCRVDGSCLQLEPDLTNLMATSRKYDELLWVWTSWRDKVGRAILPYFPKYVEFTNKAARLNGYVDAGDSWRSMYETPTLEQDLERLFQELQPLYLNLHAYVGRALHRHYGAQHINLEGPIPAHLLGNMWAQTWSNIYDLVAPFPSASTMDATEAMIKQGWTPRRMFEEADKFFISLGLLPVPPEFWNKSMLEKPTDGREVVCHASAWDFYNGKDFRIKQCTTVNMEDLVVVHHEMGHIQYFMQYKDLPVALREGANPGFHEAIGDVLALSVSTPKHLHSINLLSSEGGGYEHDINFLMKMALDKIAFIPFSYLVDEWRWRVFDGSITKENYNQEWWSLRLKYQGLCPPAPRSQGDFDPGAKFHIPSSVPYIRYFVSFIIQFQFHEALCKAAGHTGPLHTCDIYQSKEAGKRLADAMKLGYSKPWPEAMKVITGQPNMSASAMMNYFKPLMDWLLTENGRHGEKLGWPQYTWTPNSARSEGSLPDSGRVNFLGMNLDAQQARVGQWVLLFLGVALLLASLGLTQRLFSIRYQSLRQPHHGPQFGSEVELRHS

[2] = target: T2, Angiotensin-converting enzyme (Rattus norvegicus) (UniProt P47820); experiment: In vivo dose required to produce 50% inhibition against angiotensin I in normotensive rat after intravenous administration; assay type: functional, organism-based
T2 sequence (whole entry): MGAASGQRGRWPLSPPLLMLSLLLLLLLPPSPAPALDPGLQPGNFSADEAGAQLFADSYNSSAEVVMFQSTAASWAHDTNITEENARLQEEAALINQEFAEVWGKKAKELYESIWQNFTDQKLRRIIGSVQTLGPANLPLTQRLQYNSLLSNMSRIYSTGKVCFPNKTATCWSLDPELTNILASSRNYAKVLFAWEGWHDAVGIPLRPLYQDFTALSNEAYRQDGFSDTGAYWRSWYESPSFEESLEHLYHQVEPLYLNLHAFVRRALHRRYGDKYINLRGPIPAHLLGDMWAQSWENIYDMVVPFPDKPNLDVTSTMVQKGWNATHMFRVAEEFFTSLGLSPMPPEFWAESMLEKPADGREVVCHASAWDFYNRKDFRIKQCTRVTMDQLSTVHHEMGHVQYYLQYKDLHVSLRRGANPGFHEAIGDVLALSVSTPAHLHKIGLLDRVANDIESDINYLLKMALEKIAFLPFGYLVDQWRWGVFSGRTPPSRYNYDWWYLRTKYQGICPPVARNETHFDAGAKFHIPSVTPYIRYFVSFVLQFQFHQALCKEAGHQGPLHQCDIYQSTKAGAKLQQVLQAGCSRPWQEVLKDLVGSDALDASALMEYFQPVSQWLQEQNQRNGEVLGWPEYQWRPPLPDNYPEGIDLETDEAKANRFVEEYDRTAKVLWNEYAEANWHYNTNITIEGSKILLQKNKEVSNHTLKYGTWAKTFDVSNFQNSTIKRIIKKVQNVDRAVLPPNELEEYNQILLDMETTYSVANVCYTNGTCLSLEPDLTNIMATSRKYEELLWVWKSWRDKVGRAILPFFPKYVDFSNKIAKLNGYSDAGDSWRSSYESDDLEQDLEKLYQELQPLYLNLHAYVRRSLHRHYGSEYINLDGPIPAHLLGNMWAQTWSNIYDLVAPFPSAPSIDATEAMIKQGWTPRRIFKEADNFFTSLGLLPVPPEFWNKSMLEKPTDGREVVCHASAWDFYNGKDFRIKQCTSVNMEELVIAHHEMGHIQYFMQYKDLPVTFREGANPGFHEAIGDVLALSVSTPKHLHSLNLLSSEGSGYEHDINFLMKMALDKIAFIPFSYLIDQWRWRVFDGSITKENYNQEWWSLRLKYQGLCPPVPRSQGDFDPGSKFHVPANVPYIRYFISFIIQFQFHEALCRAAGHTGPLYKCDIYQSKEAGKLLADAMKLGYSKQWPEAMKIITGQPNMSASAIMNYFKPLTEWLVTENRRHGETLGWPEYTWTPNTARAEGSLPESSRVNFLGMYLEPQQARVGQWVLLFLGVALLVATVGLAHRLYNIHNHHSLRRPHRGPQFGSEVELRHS
How it was run: (§1)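 Conscious, unrestrained male Sprague-Dawley rats (225–275 g) with indwelling aortic and vena caval catheters, recovered ≥2 weeks. […] Compound given iv in 0.1 mL water or 5% NaHCO3, responses followed up to 70 min. Maximum % inhibition is the mean of four rats per dose; ED50 interpolated from plots of ≥3 doses.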

[3] = target: T2, Angiotensin-converting enzyme (Rattus norvegicus); experiment: In vivo oral activity in normotensive rat and percent maximal inhibition of the angiotensin I pressor response; assay type: functional, organism-based
How it was run: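 Catheterized conscious, unrestrained male Sprague-Dawley rats (225–275 g), recovered ≥2 weeks. […] Oral dose in 0.1 mL water, 5% NaHCO3 or 1% agar suspension. Aortic pressure read by transducer for up to 280 min. Maximum % inhibition is the mean of four animals per dose.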

[4] = target: T2, Angiotensin-converting enzyme (Rattus norvegicus); experiment: In vivo dose required to produce 50% inhibition against angiotensin I (AI) in normotensive rat after intravenous administration; assay type: functional, organism-based; how it was run: as §1
[5] = target: T1, Angiotensin-converting enzyme; experiment: Evaluated for inhibitory activity against rabbit lung angiotensin I converting enzyme (ACE) using hippuryl-histidyl-leucine as substrate; settings: read-out: I50

## COc1ccc(N(CC(=O)O)C(=O)[C@H](CCCCN)OP(=O)(O)CCCCc2ccccc2)cc1OC
[1]
  IC50: 35 nM
[2]
  ED50: 0.04 µmol/kg
[3]
  inhibition: 62%

## NCCCC[C@H](OP(=O)(O)CCCCc1ccccc1)C(=O)N1C[C@@H](c2ccccc2)C[C@H]1C(=O)O
[1]
  IC50: 3.5 nM
[2]
  ED50: 0.037 µmol/kg
[3]
  inhibition: 58%

## NCCCC[C@H](OP(=O)(O)CCCCc1ccccc1)C(=O)N1C[C@@H](O)C[C@H]1C(=O)O
[1]
  IC50: 25 nM
[2]
  ED50: 0.033 µmol/kg
[3]
  inhibition: 69%

## NCCCC[C@H](OP(=O)(O)CCCCc1ccccc1)C(=O)N1CC=C[C@H]1C(=O)O
[1]
  IC50: 43 nM
[2]
  ED50: 0.105 µmol/kg
[3]
  inhibition: 73%

## NCCCC[C@H](OP(=O)(O)CCCCc1ccccc1)C(=O)N1CSC[C@H]1C(=O)O
[1]
  IC50: 91 nM
[2]
  ED50: 0.124 µmol/kg
[3]
  inhibition: 46%

## NCCCC[C@H](OP(=O)(O)CCCCc1ccccc1)C(=O)N1C[C@@H](Cc2ccccc2)C[C@H]1C(=O)O
[1]
  IC50: 1 nM
[2]
  ED50: 0.026 µmol/kg
[3]
  inhibition: 14%

## NCCCC[C@H](OP(=O)(O)CCCCc1ccccc1)C(=O)N1c2ccccc2C[C@H]1C(=O)O
[1]
  IC50: 4.4 nM
[3]
  inhibition: 13%
[4]
  ED50: < 0.014 µmol/kg

## NCCCC[C@H](OP(=O)(O)CCCCc1ccccc1)C(=O)N1C[C@H](c2ccccc2)C[C@H]1C(=O)O
[1]
  IC50: 270 nM

## NCCCC[C@H](OP(=O)(O)CCCCc1ccccc1)C(=O)N(CC(=O)O)C1Cc2ccccc2C1
[5]
  IC50: 27 nM
[2]
  ED50: 0.196 µmol/kg

## CS[C@@H]1C[C@@H](C(=O)O)N(C(=O)[C@H](CCCCN)OP(=O)(O)CCCCc2ccccc2)C1
[1]
  IC50: 9.3 nM
[2]
  ED50: 0.031 µmol/kg
[3]
  inhibition: 16%

## NCCCC[C@H](OP(=O)(O)CCCCc1ccccc1)C(=O)N1CCC[C@H]1C(=O)O
[2]
  ED50: 0.063 µmol/kg
[3]
  inhibition: 90%

## NCCCC[C@H](OP(=O)(O)CCCCc1ccccc1)C(=O)N1C[C@H](C2CCCCC2)C[C@H]1C(=O)O
[1]
  IC50: 31 nM
[2]
  ED50: 0.11 µmol/kg
[3]
  inhibition: 15%

## NCCCC[C@H](OP(=O)(O)CCCCc1ccccc1)C(=O)N1[C@H](C(=O)O)C[C@@H]2CCCC[C@@H]21
[1]
  IC50: 28 nM
[2]
  ED50: 0.1 µmol/kg
[3]
  inhibition: 14%

## COc1ccc(N(CC(=O)O)C(=O)[C@H](CCCCN)OP(=O)(O)CCCCc2ccccc2)cc1
[1]
  IC50: 39 nM
[2]
  ED50: 0.043 µmol/kg
[3]
  inhibition: 40%

## NCCCC[C@H](OP(=O)(O)CCCCc1ccccc1)C(=O)N1CC2(C[C@H]1C(=O)O)SCCS2
[1]
  IC50: 1.5 nM
[2]
  ED50: 0.018 µmol/kg
[3]
  inhibition: 51%

## NCCCC[C@H](OP(=O)(O)CCCCc1ccccc1)C(=O)N1C[C@@H](C2CCCCC2)C[C@H]1C(=O)O
[1]
  IC50: 11 nM
[2]
  ED50: 0.06 µmol/kg
[3]
  inhibition: 33%

## NCCCC[C@H](OP(=O)(O)CCCCc1ccccc1)C(=O)N(CC(=O)O)c1ccccc1
[5]
  IC50: 29 nM
[2]
  ED50: 0.136 µmol/kg
[3]
  inhibition: 53%

## NCCCC[C@H](OP(=O)(O)CCCCc1ccccc1)C(=O)N1C[C@H](Sc2ccccc2)C[C@H]1C(=O)O
[1]
  IC50: 2.6 nM
[2]
  ED50: 0.066 µmol/kg
[3]
  inhibition: 11%

## CS[C@H]1C[C@@H](C(=O)O)N(C(=O)[C@H](CCCCN)OP(=O)(O)CCCCc2ccccc2)C1
[1]
  IC50: 9.7 nM
[2]
  ED50: 0.059 µmol/kg
[3]
  inhibition: 8%

## NCCCC[C@H](OP(=O)(O)CCCCc1ccccc1)C(=O)N1C[C@@H](F)C[C@H]1C(=O)O
[1]
  IC50: 160 nM

## NCCCC[C@H](OP(=O)(O)CCCCc1ccccc1)C(=O)N(CC(=O)O)c1ccc2c(c1)OCO2
[1]
  IC50: 24 nM
[2]
  ED50: 0.1 µmol/kg
[3]
  inhibition: 69%

## NCCCC[C@H](OP(=O)(O)CCCCc1ccccc1)C(=O)N1C[C@H](O)C[C@H]1C(=O)O
[1]
  IC50: 140 nM
[2]
  ED50: 0.339 µmol/kg

## NCCCC[C@H](OP(=O)(O)CCCCc1ccccc1)C(=O)N1CCS[C@H]1C(=O)O
[1]
  IC50: 81 nM
[2]
  ED50: 0.163 µmol/kg
[3]
  inhibition: 50%

## NCCCC[C@H](OP(=O)(O)CCCCc1ccccc1)C(=O)N1C[C@H](F)C[C@H]1C(=O)O
[1]
  IC50: 320 nM

## CSC1(SC)C[C@@H](C(=O)O)N(C(=O)[C@H](CCCCN)OP(=O)(O)CCCCc2ccccc2)C1
[1]
  IC50: 16 nM
[2]
  ED50: 0.14 µmol/kg
[3]
  inhibition: 45%

## NCCCC[C@H](OP(=O)(O)CCCCc1ccccc1)C(=O)N(CC(=O)O)C1CCCCC1
[1]
  IC50: 22 nM
[2]
  ED50: 0.106 µmol/kg
[3]
  inhibition: 31%

## NCCCC[C@H](OP(=O)(O)CCCCc1ccccc1)C(=O)N1[C@H](C(=O)O)C[C@@H]2CCC[C@@H]21
[1]
  IC50: 26 nM
[3]
  inhibition: 41%
[4]
  ED50: 0.035 µmol/kg

## NCCCC[C@H](OP(=O)(O)CCCCc1ccccc1)C(=O)N1CC(F)(F)C[C@H]1C(=O)O
[1]
  IC50: 170 nM
[2]
  ED50: 0.162 µmol/kg
[3]
  inhibition: 49%

## NCCCC[C@H](OP(=O)(O)CCCCc1ccccc1)C(=O)N1C[C@@H](Sc2ccccc2)C[C@H]1C(=O)O
[1]
  IC50: 3 nM
[2]
  ED50: 0.047 µmol/kg
[3]
  inhibition: 15%

## NCCCC[C@H](OP(=O)(O)CCCCc1ccccc1)C(=O)N1COC[C@H]1C(=O)O
[1]
  IC50: 145 nM
[2]
  ED50: 0.677 µmol/kg

Reference: ChEMBL document CHEMBL1124773, “(Phosphinyloxy)acyl amino acid inhibitors of angiotensin converting enzyme. 2. Terminal amino acid analogues of (S)-1-[6-amino-2 [[hydroxy(4-phenylbutyl)phosphinyl]oxy]-1-oxohexyl]-L-proline” (J Med Chem, 1990)
